Laboratory results from ChEMBL document CHEMBL5325511, “Discovery of N-(4-(Aminomethyl)phenyl)-5-methylpyrimidin-2-amine Derivatives as Potent and Selective JAK2 Inhibitors” (ACS Med Chem Lett, 2023).

Legend:
[1] = molecular target: T1, Receptor-type tyrosine-protein kinase FLT3 (Homo sapiens, UniProt P36888); experiment: Inhibition of FLT3 in human MOLM-13 cells; format: cell-based
T1 sequence (P36888 whole entry): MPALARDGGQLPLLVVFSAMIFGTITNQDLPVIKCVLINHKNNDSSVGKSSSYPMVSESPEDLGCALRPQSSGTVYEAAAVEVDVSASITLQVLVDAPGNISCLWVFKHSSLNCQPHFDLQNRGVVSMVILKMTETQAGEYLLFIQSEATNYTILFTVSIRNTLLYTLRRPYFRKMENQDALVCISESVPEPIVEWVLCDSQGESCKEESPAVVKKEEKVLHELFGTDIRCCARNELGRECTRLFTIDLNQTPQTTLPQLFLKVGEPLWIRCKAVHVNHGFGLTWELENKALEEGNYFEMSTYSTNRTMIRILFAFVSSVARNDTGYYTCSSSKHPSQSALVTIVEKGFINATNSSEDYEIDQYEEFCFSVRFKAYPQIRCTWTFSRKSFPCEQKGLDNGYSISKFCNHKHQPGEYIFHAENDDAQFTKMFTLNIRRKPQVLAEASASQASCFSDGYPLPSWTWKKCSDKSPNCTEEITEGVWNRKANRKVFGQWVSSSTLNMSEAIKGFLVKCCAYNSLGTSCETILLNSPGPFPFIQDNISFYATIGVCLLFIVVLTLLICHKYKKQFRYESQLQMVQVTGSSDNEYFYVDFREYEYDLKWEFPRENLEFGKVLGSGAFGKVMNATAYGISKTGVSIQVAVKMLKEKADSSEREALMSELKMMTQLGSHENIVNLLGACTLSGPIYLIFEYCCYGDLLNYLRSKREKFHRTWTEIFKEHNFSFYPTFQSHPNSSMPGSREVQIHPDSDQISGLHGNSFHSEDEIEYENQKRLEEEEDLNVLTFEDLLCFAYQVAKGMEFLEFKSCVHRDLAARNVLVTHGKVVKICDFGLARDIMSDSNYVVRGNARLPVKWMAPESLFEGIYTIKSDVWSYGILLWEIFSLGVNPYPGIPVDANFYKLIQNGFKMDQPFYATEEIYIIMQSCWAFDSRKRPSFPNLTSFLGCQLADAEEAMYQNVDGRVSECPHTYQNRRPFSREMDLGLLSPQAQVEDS
Summary of the method: (§1)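 Cell proliferation assay. IC50 is the concentration that inhibits proliferation by 50%, taken from dose–response curves. Mean ± SEM of at least three independent experiments.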

[2] = Metabolic stability in human liver microsomes assessed as half life; format: ADME, Microsome
[3] = molecular target: T2, Tyrosine-protein kinase JAK2 (Homo sapiens, UniProt O60674); experiment: Inhibition of human JAK2 JH1 expressed in baculovirus infected Sf9 cells assessed as residual activity at 100 nM relative to control
T2 sequence (O60674 whole entry): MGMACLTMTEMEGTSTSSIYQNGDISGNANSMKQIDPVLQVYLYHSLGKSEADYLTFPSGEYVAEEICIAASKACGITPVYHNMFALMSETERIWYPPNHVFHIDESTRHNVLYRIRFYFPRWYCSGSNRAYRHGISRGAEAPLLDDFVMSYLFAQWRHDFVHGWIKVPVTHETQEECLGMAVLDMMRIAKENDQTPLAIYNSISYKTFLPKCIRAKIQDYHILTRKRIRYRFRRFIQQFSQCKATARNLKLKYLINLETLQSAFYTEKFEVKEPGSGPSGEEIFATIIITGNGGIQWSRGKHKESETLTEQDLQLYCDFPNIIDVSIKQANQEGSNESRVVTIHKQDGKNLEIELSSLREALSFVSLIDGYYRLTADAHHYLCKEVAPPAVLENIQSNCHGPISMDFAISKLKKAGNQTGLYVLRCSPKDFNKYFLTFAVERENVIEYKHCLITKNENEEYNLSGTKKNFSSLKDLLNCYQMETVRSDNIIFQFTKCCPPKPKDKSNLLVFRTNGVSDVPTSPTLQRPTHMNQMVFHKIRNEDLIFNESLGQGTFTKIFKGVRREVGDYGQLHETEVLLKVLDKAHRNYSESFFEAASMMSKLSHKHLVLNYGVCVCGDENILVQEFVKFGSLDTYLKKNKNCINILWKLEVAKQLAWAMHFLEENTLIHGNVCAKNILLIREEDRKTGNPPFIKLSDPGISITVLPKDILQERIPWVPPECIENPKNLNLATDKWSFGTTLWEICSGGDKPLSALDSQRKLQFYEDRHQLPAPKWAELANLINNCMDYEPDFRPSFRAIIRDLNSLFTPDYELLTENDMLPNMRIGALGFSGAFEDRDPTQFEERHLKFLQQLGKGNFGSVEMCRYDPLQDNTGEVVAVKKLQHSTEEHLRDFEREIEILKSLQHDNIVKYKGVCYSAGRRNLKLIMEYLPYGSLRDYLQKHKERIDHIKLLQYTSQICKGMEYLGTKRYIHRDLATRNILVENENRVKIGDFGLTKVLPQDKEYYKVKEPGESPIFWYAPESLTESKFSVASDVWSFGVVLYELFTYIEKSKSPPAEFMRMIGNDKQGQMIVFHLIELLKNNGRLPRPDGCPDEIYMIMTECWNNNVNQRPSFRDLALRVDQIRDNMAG

[4] = molecular target: Tyrosine-protein kinase JAK2 (Mus musculus, UniProt Q62120, V617F); experiment: Inhibition of JAK2 V617F mutant in mouse BaF3 cells; format: cell-based; summary of the method: as §1
Sequence of Tyrosine-protein kinase JAK2 (Mus musculus, UniProt Q62120, V617F) (Q62120 as listed by the source V617F): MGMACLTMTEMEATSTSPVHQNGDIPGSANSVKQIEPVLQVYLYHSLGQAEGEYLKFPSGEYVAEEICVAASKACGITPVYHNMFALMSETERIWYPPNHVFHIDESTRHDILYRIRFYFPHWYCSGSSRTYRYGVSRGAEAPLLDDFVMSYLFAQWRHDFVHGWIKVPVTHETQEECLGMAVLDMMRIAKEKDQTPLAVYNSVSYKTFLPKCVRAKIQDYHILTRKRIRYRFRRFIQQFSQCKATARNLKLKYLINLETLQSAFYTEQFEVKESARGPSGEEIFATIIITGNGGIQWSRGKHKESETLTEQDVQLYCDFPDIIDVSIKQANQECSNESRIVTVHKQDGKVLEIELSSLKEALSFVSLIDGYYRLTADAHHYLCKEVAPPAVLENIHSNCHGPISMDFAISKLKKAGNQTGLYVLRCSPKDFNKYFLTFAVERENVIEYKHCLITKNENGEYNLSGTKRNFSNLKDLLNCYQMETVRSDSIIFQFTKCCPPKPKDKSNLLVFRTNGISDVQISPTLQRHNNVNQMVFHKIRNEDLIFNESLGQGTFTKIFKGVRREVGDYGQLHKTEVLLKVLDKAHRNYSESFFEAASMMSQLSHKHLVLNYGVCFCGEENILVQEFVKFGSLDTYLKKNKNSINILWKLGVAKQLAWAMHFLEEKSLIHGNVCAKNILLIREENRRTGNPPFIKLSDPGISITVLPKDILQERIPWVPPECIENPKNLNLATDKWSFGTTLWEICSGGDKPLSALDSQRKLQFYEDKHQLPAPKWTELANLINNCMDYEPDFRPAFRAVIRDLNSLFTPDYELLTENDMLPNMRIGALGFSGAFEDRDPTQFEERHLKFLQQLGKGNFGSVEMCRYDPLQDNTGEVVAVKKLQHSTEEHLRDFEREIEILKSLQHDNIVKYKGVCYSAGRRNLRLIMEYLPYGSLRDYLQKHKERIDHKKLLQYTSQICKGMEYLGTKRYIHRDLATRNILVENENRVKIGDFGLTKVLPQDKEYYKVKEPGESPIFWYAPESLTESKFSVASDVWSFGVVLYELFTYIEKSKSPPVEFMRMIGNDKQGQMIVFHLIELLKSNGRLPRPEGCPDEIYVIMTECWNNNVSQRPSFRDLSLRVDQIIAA

[5] = molecular target: Tyrosine-protein kinase JAK2 (Homo sapiens, UniProt O60674, V617F); experiment: Inhibition of JAK2 V617F mutant in human SET2 cells; format: cell-based; summary of the method: as §1
Sequence of Tyrosine-protein kinase JAK2 (Homo sapiens, UniProt O60674, V617F) (O60674 whole entry V617F): as the sequence (O60674 whole entry) above, with V617F counted along it

[6] = molecular target: Tyrosine-protein kinase JAK1 (Homo sapiens, UniProt P23458); experiment: Inhibition of JAK1 (unknown origin) in presence of Mg/ATP mixture by [gamma p33]-ATP based radiometric assay
Sequence of Tyrosine-protein kinase JAK1 (P23458 whole entry): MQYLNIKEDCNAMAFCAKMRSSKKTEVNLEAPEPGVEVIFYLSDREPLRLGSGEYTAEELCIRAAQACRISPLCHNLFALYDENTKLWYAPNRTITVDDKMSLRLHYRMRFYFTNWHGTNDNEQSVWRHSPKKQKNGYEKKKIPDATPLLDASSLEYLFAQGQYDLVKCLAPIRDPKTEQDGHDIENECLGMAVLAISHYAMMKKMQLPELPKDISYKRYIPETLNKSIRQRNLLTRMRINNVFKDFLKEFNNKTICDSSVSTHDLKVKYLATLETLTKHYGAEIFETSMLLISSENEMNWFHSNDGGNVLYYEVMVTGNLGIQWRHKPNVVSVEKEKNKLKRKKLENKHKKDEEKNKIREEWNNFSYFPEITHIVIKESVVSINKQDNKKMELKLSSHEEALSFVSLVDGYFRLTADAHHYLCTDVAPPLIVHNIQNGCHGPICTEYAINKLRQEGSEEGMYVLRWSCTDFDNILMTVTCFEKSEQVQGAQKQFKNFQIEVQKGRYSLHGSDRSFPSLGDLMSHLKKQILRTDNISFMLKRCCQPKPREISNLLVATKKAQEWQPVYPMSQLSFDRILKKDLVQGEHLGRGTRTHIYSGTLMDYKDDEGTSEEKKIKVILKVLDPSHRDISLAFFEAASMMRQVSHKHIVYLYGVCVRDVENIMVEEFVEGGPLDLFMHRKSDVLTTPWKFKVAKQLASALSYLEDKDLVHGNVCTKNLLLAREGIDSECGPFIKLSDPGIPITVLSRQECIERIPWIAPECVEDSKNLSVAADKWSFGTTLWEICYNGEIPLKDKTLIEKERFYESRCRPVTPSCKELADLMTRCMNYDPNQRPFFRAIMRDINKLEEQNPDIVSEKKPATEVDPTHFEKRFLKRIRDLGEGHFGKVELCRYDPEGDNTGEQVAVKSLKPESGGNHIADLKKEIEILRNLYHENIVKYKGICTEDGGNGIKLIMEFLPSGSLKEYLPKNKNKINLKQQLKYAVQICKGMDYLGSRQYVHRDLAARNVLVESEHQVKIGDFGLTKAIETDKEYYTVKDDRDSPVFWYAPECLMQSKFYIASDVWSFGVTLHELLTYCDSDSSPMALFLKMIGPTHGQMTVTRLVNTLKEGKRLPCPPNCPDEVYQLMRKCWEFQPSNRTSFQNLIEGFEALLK
Summary of the method: (§2)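 IC50 values determined by Eurofins Discovery.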

[7] = Selectivity ratio of IC50 for FLT3 (unknown origin) to IC50 for JAK2 (unknown origin)
[8] = molecular target: T1, Receptor-type tyrosine-protein kinase FLT3; experiment: Inhibition of FLT3 (unknown origin) in presence of Mg/ATP mixture by [gamma p33]-ATP based radiometric assay; summary of the method: as §2
[9] = molecular target: T2, Tyrosine-protein kinase JAK2; experiment: Inhibition of JAK2 (unknown origin) in presence of Mg/ATP mixture by [gamma p33]-ATP based radiometric assay; summary of the method: as §2
[10] = Selectivity ratio of IC50 for TYK2 (unknown origin) to IC50 for JAK2 (unknown origin)
[11] = molecular target: T3, Tyrosine-protein kinase JAK3 (Homo sapiens, UniProt P52333); experiment: Inhibition of JAK3 (unknown origin) in presence of Mg/ATP mixture by [gamma p33]-ATP based radiometric assay
T3 sequence (P52333 whole entry): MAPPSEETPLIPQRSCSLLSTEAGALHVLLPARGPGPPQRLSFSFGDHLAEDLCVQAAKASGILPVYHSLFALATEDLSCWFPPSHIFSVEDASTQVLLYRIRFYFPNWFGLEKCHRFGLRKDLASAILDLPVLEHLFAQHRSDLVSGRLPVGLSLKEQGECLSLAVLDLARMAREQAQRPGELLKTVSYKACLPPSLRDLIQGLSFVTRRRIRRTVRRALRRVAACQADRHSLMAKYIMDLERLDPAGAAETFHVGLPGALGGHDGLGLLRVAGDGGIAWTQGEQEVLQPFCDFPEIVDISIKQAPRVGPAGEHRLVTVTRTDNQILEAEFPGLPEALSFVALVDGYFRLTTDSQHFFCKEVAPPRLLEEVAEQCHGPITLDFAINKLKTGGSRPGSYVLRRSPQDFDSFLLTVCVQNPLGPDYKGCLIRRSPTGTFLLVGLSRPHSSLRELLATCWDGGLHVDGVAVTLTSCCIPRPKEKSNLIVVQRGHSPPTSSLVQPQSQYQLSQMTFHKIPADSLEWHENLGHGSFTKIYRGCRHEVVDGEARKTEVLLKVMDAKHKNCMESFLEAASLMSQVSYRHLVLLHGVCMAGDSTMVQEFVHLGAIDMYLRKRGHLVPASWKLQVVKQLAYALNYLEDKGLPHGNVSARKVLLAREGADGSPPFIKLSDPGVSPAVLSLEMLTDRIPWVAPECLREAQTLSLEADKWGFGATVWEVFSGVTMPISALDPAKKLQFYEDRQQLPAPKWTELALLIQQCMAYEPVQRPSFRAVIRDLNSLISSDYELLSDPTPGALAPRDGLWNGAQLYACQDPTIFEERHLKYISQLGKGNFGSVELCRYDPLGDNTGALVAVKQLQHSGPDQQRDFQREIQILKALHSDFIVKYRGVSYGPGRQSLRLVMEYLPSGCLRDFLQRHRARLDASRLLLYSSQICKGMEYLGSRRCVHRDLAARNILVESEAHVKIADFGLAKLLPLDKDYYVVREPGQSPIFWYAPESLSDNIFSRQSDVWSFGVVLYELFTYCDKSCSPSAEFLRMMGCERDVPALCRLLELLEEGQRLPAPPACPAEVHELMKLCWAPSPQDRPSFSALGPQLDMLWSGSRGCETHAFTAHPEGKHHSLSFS

[12] = Selectivity ratio of IC50 for JAK3 (unknown origin) to IC50 for JAK2 (unknown origin)
[13] = molecular target: Non-receptor tyrosine-protein kinase TYK2 (Homo sapiens, UniProt P29597); experiment: Inhibition of TYK2 (unknown origin) in presence of Mg/ATP mixture by [gamma p33]-ATP based radiometric assay
Sequence of Non-receptor tyrosine-protein kinase TYK2 (P29597 whole entry): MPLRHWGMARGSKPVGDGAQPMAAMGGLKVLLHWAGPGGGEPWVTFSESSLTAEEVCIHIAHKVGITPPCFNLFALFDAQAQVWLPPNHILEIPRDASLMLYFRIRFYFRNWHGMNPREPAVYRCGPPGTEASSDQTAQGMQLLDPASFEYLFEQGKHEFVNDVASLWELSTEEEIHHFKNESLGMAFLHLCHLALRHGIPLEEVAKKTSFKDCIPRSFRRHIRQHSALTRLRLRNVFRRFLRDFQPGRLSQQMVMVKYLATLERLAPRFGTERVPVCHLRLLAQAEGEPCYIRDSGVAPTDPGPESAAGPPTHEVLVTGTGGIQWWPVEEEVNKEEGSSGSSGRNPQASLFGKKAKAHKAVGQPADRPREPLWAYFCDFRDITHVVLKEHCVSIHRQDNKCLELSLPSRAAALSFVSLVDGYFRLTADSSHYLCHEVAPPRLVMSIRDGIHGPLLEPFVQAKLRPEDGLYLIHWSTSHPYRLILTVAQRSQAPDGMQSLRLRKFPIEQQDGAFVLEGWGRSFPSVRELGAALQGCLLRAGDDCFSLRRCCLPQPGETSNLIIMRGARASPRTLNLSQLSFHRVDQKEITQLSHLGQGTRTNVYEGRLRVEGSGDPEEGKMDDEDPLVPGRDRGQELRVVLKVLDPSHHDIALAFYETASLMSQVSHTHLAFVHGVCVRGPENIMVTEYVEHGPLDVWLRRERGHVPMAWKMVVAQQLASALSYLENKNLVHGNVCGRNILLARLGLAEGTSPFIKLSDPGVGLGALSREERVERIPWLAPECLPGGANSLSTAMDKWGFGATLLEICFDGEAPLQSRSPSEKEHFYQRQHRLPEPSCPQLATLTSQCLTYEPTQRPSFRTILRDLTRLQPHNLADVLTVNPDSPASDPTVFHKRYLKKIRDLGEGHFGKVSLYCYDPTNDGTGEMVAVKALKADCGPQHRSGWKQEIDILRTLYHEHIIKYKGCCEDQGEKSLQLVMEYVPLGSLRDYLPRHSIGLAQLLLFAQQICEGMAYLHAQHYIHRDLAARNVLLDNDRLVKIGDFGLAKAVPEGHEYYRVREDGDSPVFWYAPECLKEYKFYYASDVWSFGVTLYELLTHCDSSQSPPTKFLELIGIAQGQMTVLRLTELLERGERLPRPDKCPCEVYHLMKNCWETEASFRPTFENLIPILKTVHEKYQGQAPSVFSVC

SMILES | IC50 [1] | half-life [2] | Activity [3] | IC50 [4] | IC50 [5] | IC50 [6] | Ratio IC50 [7] | IC50 [8] | IC50 [9] | Ratio IC50 [10] | IC50 [11] | Ratio IC50 [12] | IC50 [13]
CCCS(=O)(=O)NCc1ccc(Nc2ncc(C)c(-c3cnn(C(C)C)c3)n2)cc1 | 885 nM | > 2 h | 10% | 101 nM | 108 nM | – | – | – | – | – | – | – | –
Cc1cnc(Nc2ccc(CNC(=O)CCl)cc2)nc1-c1cnn(C(C)C)c1 | 961 nM | 0.72 h | 6% | 98.1 nM | 150 nM | 73 nM | 68.7 | 206 nM | 3 nM | 10 | 166 nM | 55.3 | 33 nM
Cc1cnc(Nc2ccc(CCNC(=O)CCCN(C)C)cc2)nc1-c1cnn(C(C)C)c1 | > 10000 nM | 1 h | 77% | 3310 nM | 5230 nM | – | – | – | – | – | – | – | –
C=CC(=O)NCc1ccc(Nc2ncc(C)c(-c3cnn(C(C)C)c3)n2)cc1 | 1760 nM | 1.79 h | 13% | 129 nM | 245 nM | 106 nM | 40 | 320 nM | 8 nM | 9.6 | 208 nM | 41.6 | 77 nM
Cc1cnc(Nc2ccc(CNC(=O)/C=C/CN(C)C)cc2)nc1-c1cnn(C(C)C)c1 | 826 nM | 1.09 h | 35% | 265 nM | 880 nM | – | – | – | – | – | – | – | –
Cc1cnc(Nc2ccc(CCNC(=O)/C=C/CN(C)C)cc2)nc1-c1cnn(C(C)C)c1 | > 10000 nM | 0.902 h | 64% | 1140 nM | 2190 nM | – | – | – | – | – | – | – | –
CCCCS(=O)(=O)NCc1ccc(Nc2ncc(C)c(-c3cnn(C(C)C)c3)n2)cc1 | 1670 nM | 1.64 h | 15% | 182 nM | 421 nM | – | – | – | – | – | – | – | –
Cc1cnc(Nc2ccc(CCNC(=O)/C=C/C(=O)c3ccccc3)cc2)nc1-c1cnn(C(C)C)c1 | 882 nM | 0.57 h | 34% | 178 nM | 279 nM | – | – | – | – | – | – | – | –
